According to ChEMBL document CHEMBL1154352, “Toll-like receptor 7 selective synthetic oligoribonucleotide agonists: synthesis and structure-activity relationship studies” (J Med Chem, 2009):
Activity calls are given as the source filed them. The calls are words filed in the database; no cut-off is given here.

Assays:
PBMC [1] = test: Immunomodulatory activity in human PBMC assessed as induction of IL12 at 50 ug/ml after 24 hrs; type: functional, cell-based
Summary of the method: (§1)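 Human PBMCs plated at 5 × 10^6 cells/mL; compounds dissolved in PBS added at various concentrations, 37 °C for 24 h. Supernatant cytokines/chemokines quantified with human Luminex multiplex kit.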

PBMC [2] = test: Immunomodulatory activity in human PBMC assessed as induction of IP10 at 50 ug/ml after 24 hrs; type: functional, cell-based; summary of the method: as §1
Homo sapiens [3] = species: Homo sapiens; test: Immunostimulatory activity in human mDC assessed as induction of IL6 at 100 ug/ml after 24 hrs; type: functional
Summary of the method: (§2)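 Human mDCs isolated from PBMCs by CD19+ B-cell depletion then BDCA1 positive selection; plated at 1 × 10^6 cells/mL, compounds in PBS, 37 °C for 24 h; supernatant cytokines by human Luminex multiplex. Representative of four independent experiments.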

PBMC [4] = test: Immunomodulatory activity in human PBMC assessed as induction of MIP1beta at 50 ug/ml after 24 hrs; type: functional, cell-based; summary of the method: as §1
PBMC [5] = test: Immunomodulatory activity in human PBMC assessed as induction of MIP1alpha at 50 ug/ml after 24 hrs; type: functional, cell-based; summary of the method: as §1
Homo sapiens [6] = species: Homo sapiens; test: Immunostimulatory activity in human mDC assessed as induction of IL12 at 100 ug/ml after 24 hrs; type: functional; summary of the method: as §2
PBMC [7] = test: Immunomodulatory activity in human PBMC assessed as induction of IL1-beta at 50 ug/ml after 24 hrs; type: functional, cell-based; summary of the method: as §1
Homo sapiens [8] = species: Homo sapiens; test: Immunostimulatory activity in human mDC assessed as induction of IFNalpha at 100 ug/ml after 24 hrs; type: functional; summary of the method: as §2
[9] = molecular target: T1, Toll-like receptor 8 (Homo sapiens) (UniProt Q9NR97); test: Activation of human TLR8 expressed in HEK293XL assessed as fold induction of NF-kappaB activity at 50 ug/ml after 18 hrs by reporter gene assay relative to control
T1 sequence (whole entry): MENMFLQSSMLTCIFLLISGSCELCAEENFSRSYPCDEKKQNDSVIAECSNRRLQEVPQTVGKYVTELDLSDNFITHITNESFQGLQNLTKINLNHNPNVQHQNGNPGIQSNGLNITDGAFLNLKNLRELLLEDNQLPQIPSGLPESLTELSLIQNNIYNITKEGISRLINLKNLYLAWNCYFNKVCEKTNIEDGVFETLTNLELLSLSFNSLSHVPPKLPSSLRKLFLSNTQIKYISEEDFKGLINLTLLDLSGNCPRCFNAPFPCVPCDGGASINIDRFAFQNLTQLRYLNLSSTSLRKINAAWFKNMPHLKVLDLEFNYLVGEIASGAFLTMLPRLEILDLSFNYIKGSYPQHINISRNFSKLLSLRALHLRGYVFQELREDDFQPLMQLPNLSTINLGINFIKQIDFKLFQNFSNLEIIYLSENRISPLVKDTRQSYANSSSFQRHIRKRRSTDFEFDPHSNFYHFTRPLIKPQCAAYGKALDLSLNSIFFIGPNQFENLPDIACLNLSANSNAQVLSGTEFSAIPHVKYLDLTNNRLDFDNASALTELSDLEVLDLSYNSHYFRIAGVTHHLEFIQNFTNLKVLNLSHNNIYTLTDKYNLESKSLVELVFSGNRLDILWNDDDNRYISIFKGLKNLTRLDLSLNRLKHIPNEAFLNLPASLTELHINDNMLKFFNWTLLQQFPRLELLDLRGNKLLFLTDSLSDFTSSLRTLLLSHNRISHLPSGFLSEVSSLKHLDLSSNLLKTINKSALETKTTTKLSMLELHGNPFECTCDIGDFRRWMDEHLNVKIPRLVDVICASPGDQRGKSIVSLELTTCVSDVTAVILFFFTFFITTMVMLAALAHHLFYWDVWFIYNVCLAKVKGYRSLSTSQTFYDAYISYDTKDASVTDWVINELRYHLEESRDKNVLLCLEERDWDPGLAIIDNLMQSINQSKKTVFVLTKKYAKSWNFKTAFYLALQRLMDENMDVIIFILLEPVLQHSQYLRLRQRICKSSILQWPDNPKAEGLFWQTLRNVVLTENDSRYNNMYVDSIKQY
Summary of the method: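 HEK293 cells stably expressing human TLR7 or TLR8, transiently transfected with SEAP reporter plasmid; medium replaced, SIMRA compounds added, 18 h incubation. Supernatant SEAP measured by QuantiBlue; expressed as fold increase in NF-κB activity over PBS control. Tabulated data at 50 μg/mL, representative of three independent experiments.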

PBMC [10] = test: Immunomodulatory activity in human PBMC assessed as induction of MCP1 at 50 ug/ml after 24 hrs; type: functional, cell-based; summary of the method: as §1
PBMC [11] = test: Immunomodulatory activity in human PBMC assessed as induction of MIP1beta after 24 hrs; type: functional, cell-based; summary of the method: as §1
Homo sapiens [12] = species: Homo sapiens; test: Immunostimulatory activity in human pDC assessed as induction of IL6 at 100 ug/ml after 24 hrs; type: functional
Summary of the method: (§3)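 Human pDCs plated at 1 × 10^6 cells/mL; compounds in PBS added, 37 °C for 24 h; supernatant cytokines/chemokines by human Luminex multiplex kit.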

[13] = molecular target: Toll-like receptor 3 (Homo sapiens) (UniProt O15455); test: Activation of human TLR3 expressed in HEK293 assessed as induction of NF-kappaB activity reporter gene assay; type: cell-based
Homo sapiens [14] = species: Homo sapiens; test: Immunostimulatory activity in human mDC assessed as induction of TNFalpha at 100 ug/ml after 24 hrs; type: functional; summary of the method: as §2
Homo sapiens [15] = species: Homo sapiens; test: Immunostimulatory activity in human mDC assessed as induction of IP10 at 100 ug/ml after 24 hrs; type: functional; summary of the method: as §2
PBMC [16] = test: Immunomodulatory activity in human PBMC assessed as induction of MCP1 after 24 hrs; type: functional, cell-based; summary of the method: as §1
PBMC [17] = test: Immunomodulatory activity in human PBMC assessed as induction of IL6 at 50 ug/ml after 24 hrs; type: functional, cell-based; summary of the method: as §1
Mus musculus = test: Immunomodulatory activity in C57BL/6 mouse assessed as induction of IL12 release at 25 mg/kg, sc after 2 hrs by ELISA; type: functional, organism-based; design: dose 25 mg/kg
Summary of the method: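 Female C57BL/6 wild-type mice, 5–8 weeks old, n=3; compounds given subcutaneously at 10 or 25 mg/kg. Retro-orbital blood at 2 h; serum cytokines by mouse Luminex multiplex or IL-12 ELISA.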

[18] = Metabolic stability in human serum assessed as full length product remaining after 10 mins by HPLC; type: ADME, cell-free; conditions: read-out: Stability
Summary of the method: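 About 0.5 A260 units compound in 1% human serum in PBS, 37 °C; aliquot taken at 10 min, analysed by anion-exchange HPLC for percent intact full-length product.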

Homo sapiens [19] = species: Homo sapiens; test: Immunostimulatory activity in human pDC assessed as induction of IP10 at 100 ug/ml after 24 hrs; type: functional; summary of the method: as §3
PBMC [20] = test: Immunomodulatory activity in human PBMC assessed as induction of IFNalpha at 50 ug/ml after 24 hrs; type: functional, cell-based; summary of the method: as §1
PBMC [21] = test: Immunomodulatory activity in human PBMC assessed as induction of TNFalpha after 24 hrs; type: functional, cell-based; summary of the method: as §1
Homo sapiens [22] = species: Homo sapiens; test: Immunostimulatory activity in human pDC assessed as induction of IFNalpha at 100 ug/ml after 24 hrs; type: functional; summary of the method: as §3
PBMC [23] = test: Immunomodulatory activity in human PBMC assessed as induction of IL1-beta after 24 hrs; type: functional, cell-based; summary of the method: as §1
PBMC [24] = test: Immunomodulatory activity in human PBMC assessed as induction of TNFalpha at 50 ug/ml after 24 hrs; type: functional, cell-based; summary of the method: as §1

Sequence of Toll-like receptor 3 (Homo sapiens) (O15455 whole entry): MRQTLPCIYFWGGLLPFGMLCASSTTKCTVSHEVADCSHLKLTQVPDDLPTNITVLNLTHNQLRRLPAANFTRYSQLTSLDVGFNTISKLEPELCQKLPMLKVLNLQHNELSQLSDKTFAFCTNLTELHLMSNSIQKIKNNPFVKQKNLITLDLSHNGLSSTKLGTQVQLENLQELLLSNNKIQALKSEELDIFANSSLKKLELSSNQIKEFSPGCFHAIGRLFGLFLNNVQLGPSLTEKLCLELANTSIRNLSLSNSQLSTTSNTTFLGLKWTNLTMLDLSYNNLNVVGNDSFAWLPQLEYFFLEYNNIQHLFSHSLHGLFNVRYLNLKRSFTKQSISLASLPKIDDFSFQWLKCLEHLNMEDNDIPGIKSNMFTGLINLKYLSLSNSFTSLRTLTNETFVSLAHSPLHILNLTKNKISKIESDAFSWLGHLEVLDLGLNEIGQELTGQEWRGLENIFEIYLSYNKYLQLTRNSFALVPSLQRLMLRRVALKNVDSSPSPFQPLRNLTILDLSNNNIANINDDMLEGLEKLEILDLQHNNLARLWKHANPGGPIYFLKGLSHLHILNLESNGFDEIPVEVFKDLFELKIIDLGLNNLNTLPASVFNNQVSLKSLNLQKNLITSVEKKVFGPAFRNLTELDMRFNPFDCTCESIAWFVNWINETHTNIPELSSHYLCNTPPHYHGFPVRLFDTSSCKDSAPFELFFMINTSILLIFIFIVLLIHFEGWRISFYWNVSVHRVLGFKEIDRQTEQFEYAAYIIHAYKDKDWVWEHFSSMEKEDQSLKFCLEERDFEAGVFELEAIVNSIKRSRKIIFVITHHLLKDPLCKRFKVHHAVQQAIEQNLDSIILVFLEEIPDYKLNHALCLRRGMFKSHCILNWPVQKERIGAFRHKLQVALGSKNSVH

## Nc1ccn([C@@H]2O[C@H](COP(=O)(S)O[C@H]3[C@@H](O)[C@H](n4cnc5c(N)ncnc54)O[C@@H]3COP(=O)(S)O[C@H]3[C@@H](O)[C@H](n4ccc5c(=O)[nH]c(N)nc54)O[C@@H]3COP(=O)(S)O[C@H]3[C@@H](O)[C@H](n4ccc(=O)[nH]c4=O)O[C@@H]3COP(=O)(S)O[C@H]3[C@@H](O)[C@H](n4ccc5c(=O)[nH]c(N)nc54)O[C@@H]3COP(=O)(S)O[C@H]3[C@@H](O)[C@H](n4cnc5c(N)ncnc54)O[C@@H]3COP(=O)(S)O[C@H]3[C@@H](O)[C@H](n4cnc5c(N)ncnc54)O[C@@H]3CO)[C@@H](OP(=O)(S)OC[C@H]3O[C@@H](n4ccc5c(=O)[nH]c(N)nc54)[C@H](O)[C@@H]3OP(=O)(S)OC[C@H]3O[C@@H](n4ccc(N)nc4=O)[C@H](O)[C@@H]3OP(=O)(S)OC[C@H]3O[C@@H](n4ccc(=O)[nH]c4=O)[C@H](O)[C@@H]3OP(=O)(S)OC[C@H]3O[C@@H](n4ccc(=O)[nH]c4=O)[C@H](O)[C@@H]3OP(=O)(S)OCC(O)COP(=O)(S)O[C@H]3[C@@H](O)[C@H](n4ccc(=O)[nH]c4=O)O[C@@H]3COP(=O)(S)O[C@H]3[C@@H](O)[C@H](n4ccc(=O)[nH]c4=O)O[C@@H]3COP(=O)(S)O[C@H]3[C@@H](O)[C@H](n4ccc(N)nc4=O)O[C@@H]3COP(=O)(S)O[C@H]3[C@@H](O)[C@H](n4ccc5c(=O)[nH]c(N)nc54)O[C@@H]3COP(=O)(S)O[C@H]3[C@@H](O)[C@H](n4ccc(N)nc4=O)O[C@@H]3COP(=O)(S)O[C@H]3[C@@H](O)[C@H](n4cnc5c(N)ncnc54)O[C@@H]3COP(=O)(S)O[C@H]3[C@@H](O)[C@H](n4ccc5c(=O)[nH]c(N)nc54)O[C@@H]3COP(=O)(S)O[C@H]3[C@@H](O)[C@H](n4ccc(=O)[nH]c4=O)O[C@@H]3COP(=O)(S)O[C@H]3[C@@H](O)[C@H](n4ccc5c(=O)[nH]c(N)nc54)O[C@@H]3COP(=O)(S)O[C@H]3[C@@H](O)[C@H](n4cnc5c(N)ncnc54)O[C@@H]3COP(=O)(S)O[C@H]3[C@@H](O)[C@H](n4cnc5c(N)ncnc54)O[C@@H]3CO)[C@H]2O)c(=O)n1 (stereo not given in full)
PBMC [1]
  Activity: 316 pg/mL
PBMC [2]
  Activity: 629 pg/mL
Homo sapiens [3]
  Activity: Active
PBMC [4]
  Activity: 6230 pg/mL
PBMC [5]
  Activity: 2540 pg/mL
Homo sapiens [6]
  Activity: Active
PBMC [7]
  Activity: 105 pg/mL
Homo sapiens [8]
  Activity: Active
[9]
  fold change (FC): 0.7
PBMC [10]
  Activity: 51500 pg/mL
PBMC [11]
  Activity: Dose-dependent effect
Homo sapiens [12]
  Activity: Active
[13]
  Activity: inactive
Homo sapiens [14]
  Activity: Active
Homo sapiens [15]
  Activity: Active
PBMC [16]
  Activity: Dose-dependent effect
PBMC [17]
  Activity: 1300 pg/mL
Mus musculus
  Activity: Active
[18]
  remaining at 10 min: 87%
Homo sapiens [19]
  Activity: Active
PBMC [20]
  Activity: 209 pg/mL
PBMC [21]
  Activity: Dose-dependent effect
Homo sapiens [22]
  Activity: Active
PBMC [23]
  Activity: Dose-dependent effect
PBMC [24]
  Activity: 57 pg/mL
